Reference: ChEMBL document CHEMBL4028857, “Anchimerically Activated ProTides as Inhibitors of Cap-Dependent Translation and Inducers of Chemosensitization in Mantle Cell Lymphoma” (J Med Chem, 2017)
The source made the active and inactive calls. The rule behind the calls is not given here.

How the values were obtained:
[1] = system: Mino; assay: Antiproliferative activity against human Mino cells at 100 uM preincubated for 48 hrs followed by thymidine addition measure after 16 hrs by Thymidine incorporation assay; assay type: functional, cell-based
Procedure, shortened: (§1)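 MCL lines treated 48 h with compound re-added daily, alone or with co-drug (ibrutinib 25 µM where used), then thymidine added for a further 16 h; proliferation read as thymidine incorporation.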

[2] = target: T1, Adenosine 5'-monophosphoramidase HINT1 (Homo sapiens, UniProt P49773); assay: Prodrug activation in human GRANTA-519 cells assessed as hint1-mediated 2-amino-7-(2-(4-chlorophenoxy)ethyl)-9-((2R,3R,4S,5R)-3,4-dihydroxy-5-(phosphonooxymethyl)tetrahydrofuran-2-yl)-6-oxo-6,9-dihydro-1H-purin-7-ium formation per 5 million cells at 150 uM after 12 hrs by LC-MS/MS analysis relative to 9-((2R,3R,4S,5R)-5-(((((2-(1H-Indol-3-yl)ethyl)amino)-(hydroxy)phosphoryl)oxy)methyl)-3,4-dihydroxytetrahydrofuran-2-yl)-2-amino-7-(2-(4-chlorophenoxy)ethyl)-6-oxo-6,9-dihydro-1H-purin-7-ium; assay type: cell-based
Procedure, shortened: (§2)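 Mantle cell lymphoma cells (five million) grown in RPMI with 10% FBS, penicillin/streptomycin and L-glutamine at 37 °C, 5% CO2, then exposed to 150 µM compound for 12 h at 37 °C. Washed with ice-cold PBS, pellet extracted in MeOH/NH4OAc (60:40) with 80 fmol internal standards, three liquid-N2 freeze–thaw cycles, filtered, dried, redissolved in 20 mM HEPES pH 7.2. Analysed by LC-MS/MS against a standard curve.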

[3] = target: Eukaryotic translation initiation factor 4E (Homo sapiens) (UniProt P06730); assay: Inhibition of eIF4E in human GRANTA-519 cells assessed as increase in p27 protein expression after 48 hrs by Western blot method; assay type: cell-based
Procedure, shortened: (§3)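 MCL lines treated 48 h with compound; protein quantified and Western blotted with eIF4E, eIF4G, actin, c-Myc and Bcl-2 antibodies.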

[4] = target: Eukaryotic translation initiation factor 4E-binding protein 1 (Homo sapiens) (UniProt Q13541); assay: Inhibition of 4EBP1 phosphorylation at Ser 65 residues in human Mino cells at 100 uM after 48 hrs in presence of ibrutinib by Western blot analysis; assay type: cell-based; procedure, shortened: as §3
[5] = system: Granta-519; assay: Antiproliferative activity against human GRANTA-519 cells at 200 uM preincubated for 48 hrs followed by thymidine addition measure after 16 hrs by Thymidine incorporation assay; assay type: functional; procedure, shortened: as §1
[6] = target: T1, Adenosine 5'-monophosphoramidase HINT1; assay: Prodrug activation in human Mino cells assessed as Hint1 mediated 2-amino-7-(2-(4-chlorophenoxy)ethyl)-9-((2R,3R,4S,5R)-3,4-dihydroxy-5-(phosphonooxymethyl)tetrahydrofuran-2-yl)-6-oxo-6,9-dihydro-1H-purin-7-ium formation per 5 million cells at 150 uM after 12 hrs by LC-MS/MS analysis; assay type: cell-based; procedure, shortened: as §2
[7] = Half life in Sprague-Dawley rat at 2.5 mg/kg, iv by LC-MS/MS analysis; assay type: ADME, organism-based; conditions: in vivo
Procedure, shortened: (§4)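 Female Sprague-Dawley rats (250-274 g, n=3, catheterized femoral/jugular veins) dosed once p.o. by gavage (25 mg/kg) then, after a 3-day washout, i.v. (2.5 mg/kg). Formulation: 10 mg/mL in 0.5% aqueous CMC with 5% DMSO. Serial blood draws to 480 min into K2EDTA; plasma protein-precipitated with acetonitrile plus internal standards; LC-MS/MS (positive MRM); non-compartmental PK; %F from dose-normalized AUC per rat.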

[8] = Cmax in Sprague-Dawley rat at 25 mg/kg, po measured at 30 mins post dose by LC-MS/MS analysis; assay type: ADME, organism-based; parameters: dose 25 mg/kg, route oral; conditions: in vivo; procedure, shortened: as §4
[9] = target: Eukaryotic translation initiation factor 4E-binding protein 1 (Homo sapiens) (UniProt Q13541); assay: Inhibition of 4EBP1 phosphorylation at Ser 65 residues in human Mino cells at 100 uM after 48 hrs by Western blot analysis; assay type: cell-based; procedure, shortened: as §3
[10] = Cytotoxicity against human Mino cells assessed as reduction in cell survival at 100 uM after 48 hrs in presence of doxorubicin by Annexin V/propidium iodide based flow cytometric analysis
Procedure, shortened: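 MCL lines treated 48 h with compound re-added daily (alone or with co-drug; ibrutinib 25 µM), then survival assessed by Annexin V/PI flow cytometry.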

[11] = target: Eukaryotic translation initiation factor 4E (Homo sapiens) (UniProt P06730); assay: Inhibition of eIF4E in human Mino cells assessed as down regulation of c-Myc protein expression after 48 hrs by Western blot method; assay type: cell-based; procedure, shortened: as §3
[12] = system: Rattus norvegicus; assay: Clearance in Sprague-Dawley rat at 2.5 mg/kg, iv by LC-MS/MS analysis; assay type: ADME, organism-based; conditions: in vivo; procedure, shortened: as §4

T1 sequence (P49773 whole entry): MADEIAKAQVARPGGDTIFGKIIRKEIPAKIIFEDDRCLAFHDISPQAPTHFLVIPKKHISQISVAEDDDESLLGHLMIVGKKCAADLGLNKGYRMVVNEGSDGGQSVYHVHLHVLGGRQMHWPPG
Chain of Eukaryotic translation initiation factor 4E-binding protein 1 (Homo sapiens) (Q13541 whole entry): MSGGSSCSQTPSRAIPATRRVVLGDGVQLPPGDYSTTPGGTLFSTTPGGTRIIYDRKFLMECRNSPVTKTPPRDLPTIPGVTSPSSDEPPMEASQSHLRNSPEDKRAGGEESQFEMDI
Chain of Eukaryotic translation initiation factor 4E (Homo sapiens) (P06730 whole entry): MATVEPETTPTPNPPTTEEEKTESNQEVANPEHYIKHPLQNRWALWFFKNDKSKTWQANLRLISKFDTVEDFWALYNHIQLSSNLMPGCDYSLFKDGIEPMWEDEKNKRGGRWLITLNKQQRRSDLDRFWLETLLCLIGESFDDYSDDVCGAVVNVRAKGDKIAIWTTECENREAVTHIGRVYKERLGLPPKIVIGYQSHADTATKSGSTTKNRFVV

fold change (FC) [2]: 1.9
inhibition [3]: Dose-dependent effect
inhibition [4]: Active
Drug metabolism [6]: 218 pmol
half-life [7]: 79 min
Cmax [8]: 5 ng/mL
inhibition [9]: inactive
inhibition [11]: Dose-dependent effect
CL [12]: 1.8 L/min/kg
SMILES: CSCCOP(=O)(NCCc1c[nH]c2ccccc12)OC[C@H]1O[C@@H](n2c[n+](CCOc3ccc(Cl)cc3)c3c(=O)[nH]c(N)nc32)[C@H](O)[C@@H]1O (some centres not stated)
Activity [1]: Active
Activity [5]: 100%
Activity [10]: Non-Toxic
